The test system of series [1] is Human immunodeficiency virus 1. The series can be described thus: Antiviral activity against HIV-1 X4 expressing wild-type reverse transcriptase infected in human CD4+ T cells for 3 days by FACS analysis. The series is classed as functional, organism-based. Particulars: Human immunodeficiency virus 1, X4, T-cell, 72 h. In outline: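 Single-round infectivity assay using HIV strains carrying wild-type RT (WT X4); EC50 determined.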
For orientation: Flow cytometry measures light scatter and fluorescence of single cells or particles in a stream.

In series [2] the test system is Human immunodeficiency virus 1. In words: Antiviral activity against HIV-1 X4 expressing reverse transcriptase K101P mutant infected in human CD4+ T cells for 3 days by FACS analysis. In kind it is functional, organism-based. The conditions noted are these: Human immunodeficiency virus 1, T-cell, 72 h. In outline:
(§1)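 Single-round infectivity assay against HIV strains whose RT carries the K101P, K103N or Y181C mutation, alongside a WT X4 strain; EC50 determined.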

Series [3] concerns Human immunodeficiency virus 1. The series can be described thus: Antiviral activity against HIV-1 X4 expressing reverse transcriptase K103N mutant infected in human CD4+ T cells for 3 days by FACS analysis. The series is classed as functional, organism-based. Particulars: Human immunodeficiency virus 1, T-cell, 72 h. In outline: as §1
For series [4], the system named is Human immunodeficiency virus 1. In words: Antiviral activity against HIV-1 X4 expressing reverse transcriptase Y181C mutant infected in human CD4+ T cells for 3 days by FACS analysis. The series is classed as functional, organism-based. The conditions noted are these: Human immunodeficiency virus 1, T-cell, 72 h. In outline:
as §1

Series [5] is described as follows: Aqueous solubility of compound. In kind it is physicochemical.
Series [6] deals with Human immunodeficiency virus type 1 reverse transcriptase (Human immunodeficiency virus 1, UniProt Q72547, K101P). The series can be described thus: Inhibition of HIV-1 reverse transcriptase K101P mutant by fluorescence assay. In outline: (§2)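 PicoGreen fluorescence read-out of reverse transcription, run with both RT(WT) and RT(K101P) enzymes; IC50 determined for each enzyme. The fold-change is IC50 for RT(K101P) over IC50 for RT(WT).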

Series [7] in a line: Cytotoxicity against human CD4-positive T cells. In kind it is cell-based, T-cell.
The target of series [8] is Human immunodeficiency virus type 1 reverse transcriptase (Human immunodeficiency virus 1, UniProt Q72547). The series can be described thus: Inhibition of wild-type HIV-1 reverse transcriptase by fluorescence assay. In outline: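 Reverse transcription inhibition by wild-type RT enzyme, read by PicoGreen fluorescence; IC50 in nM.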
The subject of series [9] is Human immunodeficiency virus 1. In words: Selectivity index, ratio of IC50 for HIV-1 reverse transcriptase K101P mutant to IC50 for wild-type HIV-1 reverse transcriptase. In outline: as §2
Series [10] deals with Human immunodeficiency virus 1. In words: Antiviral activity against HIV-1 NL4-3 expressing reverse transcriptase E138K mutant infected in MT-2 cells by MTT assay. In kind it is functional, organism-based. Particulars: Human immunodeficiency virus 1, NL4-3, MT2. (Tetrazolium dyes change colour on reduction, which living cells bring about.)
The test system of series [11] is Human immunodeficiency virus 1. In words: Antiviral activity against HIV-1 NL4-3 expressing reverse transcriptase E138K/M184V mutant infected in MT-2 cells by MTT assay. The series is classed as functional, organism-based. The conditions noted are these: Human immunodeficiency virus 1, NL4-3, MT2.

SMILES strings stand for the structures. Converted amounts (≈) assume the structure as drawn.

`Cc1cc(/C=C/C#N)cc(C)c1Nc1ccnc(Nc2ccc(C#N)cc2)n1` [RILPIVIRINE]: the EC50 (usually the concentration at which the effect is half-maximal) was determined as 13 nM in series [1], 1140 nM in [2], 13 nM in [3] and 51 nM in series [4]. In [5], the solubility (usually the dissolved amount per volume that the medium holds) is < 0.1 µg/mL. In addition, the IC50 – broadly, the concentration that gives 50% inhibition – in series [6] came to 1000 nM.

For `O=C1Nc2ccc(Cl)cc2[C@@](C#CC2CC2)(C(F)(F)F)O1` [EFAVIRENZ], the concentration giving a half-maximal response (EC50) was determined as 870 nM in series [2], 836 nM in series [3] and 41 nM in series [4].

Turning to `N#Cc1cc2c(Oc3ccccc3OCCn3ccc(=O)[nH]c3=O)cccn2c1`, the EC50 came out at 1 nM in series [1]; 1 nM in series [2]; 3 nM in [3]; 2 nM in series [4]; 0.9 nM in series [10]; 0.75 nM in [11]. For the same molecule, the CC50 (as a rule, the concentration that lowers cell viability or growth by half) in series [7] is > 100000 nM. Besides, the IC50 stood at 1.06 nM in series [8] and 1.9 nM in series [6]. Also, in [9], the Ratio IC50 stood at 1.8.

In the case of `N#C/C=C/c1cc(F)cc(Oc2ccc(F)cc2OCCn2ccc(=O)[nH]c2=O)c1`, the concentration giving a half-maximal response (EC50) in series [1] was found to be 2 nM; in [2] it was 2 nM; in series [3], 89 nM; in series [4] it was 8 nM. Also, in [5], the concentration in solution (solubility) was 10.8 µg/mL (≈ 26.3 µM). Further, in [7], it took 45000 nM to reach half-maximal cytotoxicity (CC50). Further, the IC50 came to 2.7 nM in series [8] and 2.2 nM in series [6]. Moreover, the Ratio IC50 in series [9] amounted to 0.8.

On to `N#C/C=C/c1cc(Cl)cc(Oc2ccccc2OCCn2ccc(=O)[nH]c2=O)c1`, for which the EC50 was found to be 5 nM in [1]; 8 nM in series [2]; 50 nM in series [3]; 23 nM in [4]; 2.8 nM in [10]; 2.2 nM in [11]. Further, the CC50 in series [7] is 18000 nM. Also, the values for the IC50 in [8] and in series [6] were 3.3 nM and 2.1 nM, respectively. In addition, the Ratio IC50 in series [9] turned out to be 0.6.

(Values after ChEMBL document CHEMBL3739311 (ACS Med Chem Lett, 2015).)
